Test results from ChEMBL document CHEMBL3739273, “Synthesis, biological activity evaluation and molecular docking studies of novel coumarin substituted thiazolyl-3-aryl-pyrazole-4-carbaldehydes” (Bioorg Med Chem Lett, 2015).
Values after ≈ are worked out from the molar mass of the structure shown. Active and inactive are the calls of the source. The rule behind the calls is not given here.

Legend:
HeLa [1] = experiment: Induction of apoptosis in human HeLa cell assessed as nuclear condensation after 24 hrs by Hoechst 33258 staining based fluorescence microscopic analysis; assay type: functional
Method in brief: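 HeLa cells treated at 10 µM for 24 h, washed with PBS, then stained with Hoechst 33258 ([…]) for 20 min. Chromatin condensation imaged by fluorescence microscopy with a DAPI filter.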

Klebsiella pneumoniae [2] = experiment: Bactericidal activity against Klebsiella pneumoniae ATCC 43816 after 24 hrs; assay type: functional; conditions: ATCC 43816, 24 h, read-out: MBC99.9
Method in brief: (§1)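 MBC determined by a standard MBC protocol alongside the MIC, with values in µg/mL. Gentamycin sulfate and ampicillin were the references.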

MCF7 = experiment: Anticancer activity against human MCF7 cells assessed as cell viability after 48 hrs by MTT assay; assay type: functional, cell-based; conditions: MCF7, 48 h
Method in brief: (§2)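 MTT cytotoxicity assay in human DU-145 prostate, MCF-7 breast and HeLa cervical cancer cell lines. Doxorubicin was the reference drug.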

Staphylococcus aureus [3] = experiment: Antibacterial activity against methicillin-resistant Staphylococcus aureus NCTC 13616 after 24 hrs by microtiter plate method; assay type: functional; conditions: NCTC 13616, 24 h
Bacillus cereus [4] = experiment: Antibacterial activity against Bacillus cereus ATCC 14579 assessed as growth inhibition at 100 ug/ml after 24 hrs by agar well diffusion method; assay type: functional
Method in brief: (§3)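 Agar well diffusion. Compounds were tested at 10, 20, 100, 200 and 300 µg/mL, and the zone of inhibition was measured in mm. Gentamycin sulfate was the reference drug.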

Bacillus spizizenii [5] = experiment: Antibacterial activity against Bacillus subtilis ATCC 6633 after 24 hrs by microtiter plate method; assay type: functional; conditions: ATCC 6633, 24 h
Method in brief: (§4)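 Test concentrations reported in µg/mL. Gentamycin sulfate and ampicillin were the reference drugs.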

Staphylococcus aureus [6] = experiment: Bactericidal activity against methicillin-resistant Staphylococcus aureus NCTC 13616 after 24 hrs; assay type: functional; conditions: NCTC 13616, 24 h, read-out: MBC99.9
Method in brief: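 MBC determined by a standard MBC protocol run alongside the MIC determination. Gentamycin sulfate and ampicillin served as reference drugs.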

Klebsiella pneumoniae [7] = experiment: Antibacterial activity against Klebsiella pneumoniae ATCC 43816 assessed as growth inhibition at 100 ug/ml after 24 hrs by agar well diffusion method; assay type: functional; method in brief: as §3
Escherichia coli [8] = experiment: Antibacterial activity against Escherichia coli ATCC 8739 after 24 hrs by microtiter plate method; assay type: functional; conditions: ATCC 8739, 24 h; method in brief: as §4
Escherichia coli [9] = experiment: Antibacterial activity against Escherichia coli ATCC 8739 assessed as growth inhibition at 100 ug/ml after 24 hrs by agar well diffusion method; assay type: functional; method in brief: as §3
Proteus vulgaris [10] = experiment: Bactericidal activity against Proteus vulgaris ATCC 13315 after 24 hrs; assay type: functional; conditions: ATCC 13315, 24 h, read-out: MBC99.9; method in brief: as §1
Bacillus cereus [11] = experiment: Bactericidal activity against Bacillus cereus ATCC 14579 after 24 hrs; assay type: functional; conditions: ATCC 14579, 24 h, read-out: MBC99.9; method in brief: as §1
Cytochrome P450 2A6 = molecular target: T1, Cytochrome P450 2A6 (Homo sapiens, UniProt P11509); experiment: Inhibition of human microsomal CYP2A6; assay type: ADME
T1 sequence (P11509 whole entry): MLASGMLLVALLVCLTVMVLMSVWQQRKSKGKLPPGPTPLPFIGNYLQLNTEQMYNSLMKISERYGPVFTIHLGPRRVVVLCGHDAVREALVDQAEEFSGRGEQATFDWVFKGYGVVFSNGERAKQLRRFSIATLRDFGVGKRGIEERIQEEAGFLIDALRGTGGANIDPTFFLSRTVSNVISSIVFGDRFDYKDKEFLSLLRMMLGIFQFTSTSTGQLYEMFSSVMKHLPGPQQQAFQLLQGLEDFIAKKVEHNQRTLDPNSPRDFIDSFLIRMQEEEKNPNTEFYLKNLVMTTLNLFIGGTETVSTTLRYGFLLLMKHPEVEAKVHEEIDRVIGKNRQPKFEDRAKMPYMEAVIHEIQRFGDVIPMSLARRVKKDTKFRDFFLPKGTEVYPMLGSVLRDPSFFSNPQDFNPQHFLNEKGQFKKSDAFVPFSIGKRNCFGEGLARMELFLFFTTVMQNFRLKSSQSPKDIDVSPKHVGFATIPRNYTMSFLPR

Proteus vulgaris [12] = experiment: Antibacterial activity against Proteus vulgaris ATCC 13315 after 24 hrs by microtiter plate method; assay type: functional; conditions: ATCC 13315, 24 h; method in brief: as §4
Bacillus spizizenii [13] = experiment: Bactericidal activity against Bacillus subtilis ATCC 6633 after 24 hrs; assay type: functional; conditions: ATCC 6633, 24 h, read-out: MBC99.9; method in brief: as §1
Proteus vulgaris [14] = experiment: Antibacterial activity against Proteus vulgaris ATCC 13315 assessed as growth inhibition at 100 ug/ml after 24 hrs by agar well diffusion method; assay type: functional; method in brief: as §3
Staphylococcus aureus [15] = experiment: Antibacterial activity against methicillin-resistant Staphylococcus aureus NCTC 13616 assessed as growth inhibition at 100 ug/ml after 24 hrs by agar well diffusion method; assay type: functional, organism-based
Method in brief: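 Agar well diffusion assay with compounds applied to wells at several concentrations, including the 100 level reported here. The zone of inhibition was measured in mm. Gentamycin sulfate was the standard drug.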

Bacillus spizizenii [16] = experiment: Antibacterial activity against Bacillus subtilis ATCC 6633 assessed as growth inhibition at 100 ug/ml after 24 hrs by agar well diffusion method; assay type: functional, organism-based; method in brief: as §3
[17] = n-Octanol-phosphate buffer partition coefficient, log P of the compound at pH 7.4 after 30 mins by shake flask method; assay type: physicochemical
Method in brief: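 Shake-flask partition between n-octanol and 50 mM phosphate buffer, pH 7.4. P calculated and expressed as logP.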

Klebsiella pneumoniae [18] = experiment: Antibacterial activity against Klebsiella pneumoniae ATCC 43816 after 24 hrs by microtiter plate method; assay type: functional; conditions: ATCC 43816, 24 h; method in brief: as §4
Bacillus cereus [19] = experiment: Antibacterial activity against Bacillus cereus ATCC 14579 after 24 hrs by microtiter plate method; assay type: functional; conditions: ATCC 14579, 24 h; method in brief: as §4
Escherichia coli [20] = experiment: Bactericidal activity against Escherichia coli ATCC 8739 after 24 hrs; assay type: functional; conditions: ATCC 8739, 24 h, read-out: MBC99.9; method in brief: as §1
HeLa [21] = experiment: Anticancer activity against human HeLa cells assessed as cell viability after 48 hrs by MTT assay; assay type: functional, cell-based; method in brief: as §2
[22] = Anticancer activity against human DU145 cells assessed as cell viability after 48 hrs by MTT assay; assay type: functional, cell-based; conditions: DU-145, 48 h; method in brief: as §2

Row | Structure (SMILES) | MBC (Klebsiella pneumoniae [2]) [µg/mL] | IC50 (MCF7) [µM] | MIC (Staphylococcus aureus [3]) [µg/mL] | growth inhibition (GI) (Bacillus cereus [4]) | MIC (Bacillus spizizenii [5]) [µg/mL] | MBC (Staphylococcus aureus [6]) [µg/mL] | MIC (Escherichia coli [8]) [µg/mL] | MBC (Proteus vulgaris [10]) [µg/mL] | MBC (Bacillus cereus [11]) [µg/mL] | Ki (Cytochrome P450 2A6) [µM] | MIC (Proteus vulgaris [12]) [µg/mL] | MBC (Bacillus spizizenii [13]) [µg/mL] | growth inhibition (GI) (Staphylococcus aureus [15]) | growth inhibition (GI) (Bacillus spizizenii [16]) | logD at 0.5 h [17] | MIC (Klebsiella pneumoniae [18]) [µg/mL] | MIC (Bacillus cereus [19]) [µg/mL] | MBC (Escherichia coli [20]) [µg/mL] | IC50 (HeLa [21]) [µM] | IC50 [22] [µM] | further results
1 | Cc1ccc(-c2nn(-c3nc(-c4cc5cc(Br)cc(Br)c5oc4=O)cs3)cc2C=O)cc1 | 115 (≈ 201 µM) | 24.5 | 106 (≈ 185 µM) | Active | 92.4 (≈ 162 µM) | 175 (≈ 306 µM) | 86.5 (≈ 151 µM) | 150 (≈ 263 µM) | 110 (≈ 193 µM) | 0.00173 | 101 (≈ 176 µM) | 150 (≈ 263 µM) | Active | Active | 3.34 | 79.1 (≈ 138 µM) | 72.8 (≈ 127 µM) | 130 (≈ 228 µM) | 6.25 | 10.8 | Activity (HeLa [1]): Active; zone of inhibition at 100 µg/mL (Klebsiella pneumoniae [7]; ATCC 43816, 24 h, read-out: IZ): 24 mm; zone of inhibition at 100 µg/mL (Escherichia coli [9]; ATCC 8739, 24 h, read-out: IZ): 22 mm; zone of inhibition at 100 µg/mL (Proteus vulgaris [14]; ATCC 13315, 24 h, read-out: IZ): 20 mm
2 | O=Cc1cn(-c2nc(-c3cc4cc(Br)cc(Br)c4oc3=O)cs2)nc1-c1ccccc1 | 240 (≈ 431 µM) | 22.2 | 117 (≈ 210 µM) | Active | 118 (≈ 212 µM) | 175 (≈ 314 µM) | 116 (≈ 207 µM) | 240 (≈ 431 µM) | 240 (≈ 431 µM) | 0.00341 | 120 (≈ 215 µM) | 240 (≈ 431 µM) | Active | Active | 3.11 | 119 (≈ 214 µM) | 119 (≈ 214 µM) | 170 (≈ 305 µM) | 13.7 | 28 | growth inhibition (GI) (Klebsiella pneumoniae [7]): Active; growth inhibition (GI) (Escherichia coli [9]): Active; growth inhibition (GI) (Proteus vulgaris [14]): Active
